# Values joined by “and” are separate entries in the source; they are usually repeats but may differ in a detail not shown here. Identical values can stand only once.
# How the values were obtained:
# [1] = Toxicity measured in CEM cells in the absence of virus.; type: cell-based; conditions: human, CEM cells (CCRF-CEM); read-out: TC50 (the source's name)
# [2] = system: Human immunodeficiency virus 1; test: Antiviral activity in HIV infected CEM cells as effective concentration at which 50% of the cells are protected from cytopathic effect.; type: functional, organism-based; conditions: Human immunodeficiency virus 1, CCRF-CEM
# Procedure, shortened: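 HIV-IIIB-infected human lymphocyte-derived CEM cells. EC50 is the drug concentration at which 50% of cells are protected from HIV cytopathic effects. Testing was done at Southern Research Institute.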
# [3] = target: Human immunodeficiency virus type 1 protease (Human immunodeficiency virus 1, UniProt Q72874); test: HIV-1 protease inhibition.
# Procedure, shortened: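 Affinity-purified HIV-1 protease (1.5 nM final) with 40 µM peptide substrate His-Lys-Ala-Arg-Val-Leu-(p-NO2-Phe)-Glu-Ala-Nle-Ser-NH2 and 1.0% DMSO. Buffer: 80 mM MES, 160 mM NaCl, 1.0 mM DTT, 1.0 mM EDTA, 0.1% PEG 8000, pH 6.2. Incubated 60 min at 37 °C, then quenched with TFA (2% final). Products separated by reverse-phase HPLC and read at 220 nm. Percent control derived from % conversion with vs without inhibitor; IC50 then determined.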
# [4] = Compound was evaluated for pharmacokinetic parameter, Cmax in rat at 25 mg/kg po; type: ADME, organism-based; design: dose 25 mg/kg, route oral; conditions: in vivo
# [5] = compound was evaluated for pharmacokinetic parameter, half life period (T1/2); type: ADME, organism-based; conditions: in vivo
# Procedure, shortened: (§1)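 Species-dependent dosing. Mice: 25 mg/kg po in 20% 0.1 N NaOH/80% 0.5% methylcellulose; values from a pool of five mice; plasma levels by HPLC. Rats: 10 mg/kg po by capsule or pH 7.4-buffered solution; average of two animals. Dogs: 10 mg/kg in saline (sodium salt) or pH 10-buffered 0.1 NaOH (free acid).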
# [6] = Bioavailability; type: ADME, organism-based; conditions: eutheria, in vivo
# Procedure, shortened: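 Dogs dosed at 10 mg/kg. Vehicle was either the sodium salt in normal saline or the free acid in 0.1 NaOH buffered to pH 10, depending on compound.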
# [7] = compound was evaluated for pharmacokinetic parameter, Tmax; type: ADME, organism-based; conditions: in vivo; procedure, shortened: as §1
# [8] = Compound was evaluated for pharmacokinetic parameter, Cmax; type: ADME, organism-based; conditions: in vivo
# [9] = Compound was evaluated for pharmacokinetic parameter, half life period (T1/2); type: ADME, organism-based; conditions: in vivo
# [10] = Compound was evaluated for pharmacokinetic parameter, Tmax; type: ADME, organism-based; conditions: in vivo
# [11] = Compound was evaluated for pharmacokinetic parameter, area under curve (AUC); type: ADME; design: unit not given here
# [12] = Compound was evaluated for pharmacokinetic parameter, Cmax in rat at 10 mg/kg po; conditions: in vivo
# [13] = compound was evaluated for pharmacokinetic parameter, area under curve (AUC); type: ADME; procedure, shortened: as §1
EC50 [2],IC50 [3],Compound,CC50 [1],further results
120 nM,0.13 nM,Cc1cc(SC2=C(O)O[C@](CCc3ccsc3)(C(C)C)CC2=O)c(C(C)(C)C)cc1CO,91000 nM,Cmax [4]: 14.7 µM; T1/2 [5]: 690 min and 324 min; bioavailability [6]: 88%; Tmax [7]: 30 min
260 nM,0.41 nM,Cc1cc(SC2=C(O)OC(CCc3cscc3C)(C(C)C)CC2=O)c(C(C)(C)C)cc1CO (stereo not given),51000 nM,–
5600 nM,0.28 nM,Cc1cc(SC2=C(O)OC(CCc3cc[nH]n3)(C(C)C)CC2=O)c(C(C)(C)C)cc1CO (stereo not given),320000 nM,–
300 nM,0.17 nM,Cc1cc(SC2=C(O)OC(CCc3ccsc3)(C(C)C)CC2=O)c(C(C)(C)C)cc1CO (stereo not given),110000 nM,Cmax [12]: 11.2 µM; Cmax [8]: 39.6 µM; half-life [5]: 564 min; half-life [9]: 210 min; Tmax [10]: 30 min; AUC [11]: 221; Tmax [7]: 30 min; AUC [13]: 21 µg/h/mL
1500 nM,1.5 nM,Cc1cc(SC2=C(O)OC(CCc3ccncc3)(C(C)C)CC2=O)c(C(C)(C)C)cc1CO (stereo not given),296000 nM,–
800 nM,0.45 nM,Cc1csc(CCC2(C(C)C)CC(=O)C(Sc3cc(C)c(CO)cc3C(C)(C)C)=C(O)O2)n1 (stereo not given),171000 nM,–
23000 nM,18 nM,CC(=O)Nc1nc(CCC2(C(C)C)CC(=O)C(Sc3cc(C)c(CO)cc3C(C)(C)C)=C(O)O2)cs1 (stereo not given),210000 nM,–
5700 nM,–,Cc1cc(SC2=C(O)OC(CCc3cnc(N)nc3)(C(C)C)CC2=O)c(C(C)(C)C)cc1CO (stereo not given),> 200000 nM,–
1200 nM,0.8 nM,Cc1cc(SC2=C(O)OC(CCc3scnc3C(C)C)(C(C)C)CC2=O)c(C(C)(C)C)cc1CO (stereo not given),102000 nM,–
2800 nM,1.3 nM,Cc1cc(SC2=C(O)OC(CCc3cscn3)(C(C)C)CC2=O)c(C(C)(C)C)cc1CO (stereo not given),141000 nM,–
10000 nM,5.8 nM,Cc1cc(SC2=C(O)OC(CCc3ncsc3C(C)C)(C(C)C)CC2=O)c(C(C)(C)C)cc1CO (stereo not given),52000 nM,–
–,5 nM,Cc1cc(SC2=C(O)OC(CCC3CCCO3)(C(C)C)CC2=O)c(C(C)(C)C)cc1CO (stereo not given),–,–
3500 nM,0.95 nM,Cc1cc(SC2=C(O)OC(CCc3csc(N)n3)(C(C)C)CC2=O)c(C(C)(C)C)cc1CO (stereo not given),> 200000 nM,–

# Further lines, the compound ahead of its results:
Compound,EC50 [2],IC50 [3],CC50 [1],further results
Cc1cc(SC2=C(O)O[C@@](CCc3ccsc3)(C(C)C)CC2=O)c(C(C)(C)C)cc1CO,14000 nM,11.5 nM,95000 nM,–
Cc1cc(SC2=C(O)O[C@](CCc3ccc(N)cc3)(C(C)C)CC2=O)c(C(C)(C)C)cc1CO,–,0.11 nM,210000 nM,Cmax [8]: 26.5 µM; half-life [5]: 222 min; half-life [9]: 132 min; Tmax [10]: 30 min; bioavailability [6]: 33%; AUC [11]: 82; Tmax [7]: 30 min
Cc1cc(SC2=C(O)OC(CCc3c[nH]cn3)(C(C)C)CC2=O)c(C(C)(C)C)cc1CO (stereo not given),89000 nM,70 nM,200000 nM,–
Cc1cc(SC2=C(O)OC(CCc3ccc4[nH]ccc4c3)(C(C)C)CC2=O)c(C(C)(C)C)cc1CO (stereo not given),680 nM,0.98 nM,46000 nM,–
Cc1cc(SC2=C(O)OC(CCc3ccsc3CO)(C(C)C)CC2=O)c(C(C)(C)C)cc1CO (stereo not given),920 nM,14 nM,200000 nM,–
Cc1cc(SC2=C(O)OC(CCc3c[nH]c4ccccc34)(C(C)C)CC2=O)c(C(C)(C)C)cc1CO (stereo not given),370 nM,0.72 nM,46000 nM,–
Cc1cc(SC2=C(O)OC(CCc3nc4ccccc4s3)(C(C)C)CC2=O)c(C(C)(C)C)cc1CO (stereo not given),1500 nM,1.4 nM,62000 nM,–
O=c1cc(-c2ccccc2)oc(O)c1Sc1ccccc1,–,3000 nM,–,–
Cc1cc(SC2=C(O)OC(CCc3ccco3)(C(C)C)CC2=O)c(C(C)(C)C)cc1CO (stereo not given),750 nM,0.78 nM,190000 nM,–
Cc1cc(SC2=C(O)OC(CCc3cncnc3)(C(C)C)CC2=O)c(C(C)(C)C)cc1CO (stereo not given),1200 nM,17 nM,> 200000 nM,–
Cc1cc(SC2=C(O)OC(CCc3cccnc3)(C(C)C)CC2=O)c(C(C)(C)C)cc1CO (stereo not given),–,0.94 nM,–,Tmax [10]: 30 min
Cc1cnc(CCC2(C(C)C)CC(=O)C(Sc3cc(C)c(CO)cc3C(C)(C)C)=C(O)O2)s1 (stereo not given),1900 nM,19 nM,210000 nM,–
Cc1cc(SC2=C(O)OC(CCc3csc(C(C)C)n3)(C(C)C)CC2=O)c(C(C)(C)C)cc1CO (stereo not given),23000 nM,1.6 nM,91000 nM,–
Cc1cc(SC2=C(O)OC(CCc3ccccn3)(C(C)C)CC2=O)c(C(C)(C)C)cc1CO (stereo not given),1500 nM,1.2 nM,249000 nM,–
Cc1cc(SC2=C(O)OC(CCc3nccs3)(C(C)C)CC2=O)c(C(C)(C)C)cc1CO (stereo not given),700 nM,0.57 nM,216000 nM,Cmax ([12]; read-out: Cmax): 2.7 µM; Cmax [8]: 33 µM; half-life [5]: 732 min; half-life [9]: 198 min; Tmax [10]: 30 min; AUC [11]: 132; Tmax [7]: 15 min; AUC [13]: 10000 ng·h/mL
Cc1cc(SC2=C(O)OC(CCc3ccc(CO)s3)(C(C)C)CC2=O)c(C(C)(C)C)cc1CO (stereo not given),2500 nM,0.58 nM,182000 nM,–
Cc1cc(SC2=C(O)OC(CCc3cccs3)(C(C)C)CC2=O)c(C(C)(C)C)cc1CO (stereo not given),500 nM,0.35 nM,81000 nM,–
Cc1cc(SC2=C(O)OC(CCc3cncs3)(C(C)C)CC2=O)c(C(C)(C)C)cc1CO (stereo not given),1900 nM,0.24 nM,229000 nM,–
Cc1nc(CCC2(C(C)C)CC(=O)C(Sc3cc(C)c(CO)cc3C(C)(C)C)=C(O)O2)cs1 (stereo not given),4500 nM,13 nM,210000 nM,–
Cc1cc(SC2=C(O)OC(CCc3scnc3C)(C(C)C)CC2=O)c(C(C)(C)C)cc1CO (stereo not given),370 nM,–,164000 nM,Cmax [12]: 0.77 µM; Tmax [7]: 15 min
Cc1cc(SC2=C(O)OC(CCc3csc(CO)c3)(C(C)C)CC2=O)c(C(C)(C)C)cc1CO (stereo not given),18000 nM,0.19 nM,210000 nM,–
Cc1cc(SC2=C(O)OC(CCc3nc(C(C)C)cs3)(C(C)C)CC2=O)c(C(C)(C)C)cc1CO (stereo not given),33000 nM,14 nM,84000 nM,–
Cc1cc(SC2=C(O)OC(CCc3ncsc3C)(C(C)C)CC2=O)c(C(C)(C)C)cc1CO (stereo not given),1800 nM,1.3 nM,208000 nM,–
Cc1cc(SC2=C(O)OC(CCc3ccoc3)(C(C)C)CC2=O)c(C(C)(C)C)cc1CO (stereo not given),1000 nM,0.34 nM,199000 nM,Cmax [8]: 54.4 µM; half-life [9]: 336 min; Tmax [10]: 30 min; AUC [11]: 241
Cc1cc(SC2=C(O)OC(CCc3sccc3C)(C(C)C)CC2=O)c(C(C)(C)C)cc1CO (stereo not given),280 nM,–,80000 nM,–
Cc1cc(SC2=C(O)OC(CCc3ccc(N)cc3)(C(C)C)CC2=O)c(C(C)(C)C)cc1CO (racemic),500 nM,0.43 nM,> 100000 nM,Cmax [8]: 23 µM; half-life [9]: 132 min; Tmax [10]: 30 min; AUC [11]: 42

# From ChEMBL document CHEMBL1134529, “4-Hydroxy-5,6-dihydropyrones as inhibitors of HIV protease: the effect of heterocyclic substituents at C-6 on antiviral potency and pharmacokinetic parameters” (J Med Chem, 2001)
